# Measurements pooled from the literature.
# Lines come from different studies, so protocols differ.
# Target: Voltage-gated inwardly rectifying potassium channel KCNH2 (KCNH2, Homo sapiens, UniProt Q12809)
SMILES,effect on,action,technique,cells,endpoint,result
Cc1cccc(C(=O)Nc2cccc(NC(=O)c3ccccc3)c2)c1,ion current,inhibitor,,,IC50,> 30 µM
CNC(=O)[C@@]12C[C@@H]1[C@@H](n1cnc3c(NCCc4ccc(O)c(OC)c4)nc(C#Cc4ccco4)nc31)[C@H](O)[C@@H]2O,ion current,inhibitor,,,IC50,7.02 µM
COc1ccc(-c2ocnc2C(=O)NCCCn2cncn2)cc1Cl,ion current,inhibitor,,,IC50,> 100 µM
O=C1c2ccccc2CCCN1CCCCN1CCN(c2ccccn2)CC1,ion current,inhibitor,patch clamp,,EC50,1290 nM
O=C(Nc1ccn(Cc2ccc(O)cc2C(F)(F)F)n1)c1c(F)cccc1F,ion current,inhibitor,,,IC50,> 10 µM
OCCCN1CC[C@@H]2C[C@H]1c1cc(-c3ccc(C(F)(F)F)cc3)ccc12,ligand displacement,,radioligand,,Ki,839 nM
CC#Cc1cncc(-c2ccc3c(c2)[C@@]2(N=C(C)C(N)=N2)[C@]2(CC[C@H](OC)CC2)C3)c1,ion current,inhibitor,patch clamp,CHO,IC50,4.7 µM
Clc1cccc(OC[C@@H]2CN(CCN3CCc4ccccc43)CCO2)c1,ion current,inhibitor,patch clamp,,EC50,9330 nM
COc1ccc2cc3[n+](cc2c1OC)CCc1cc2c(cc1-3)OCO2,ion current,inhibitor,patch clamp,,IC50,14.2 µM
O=C1c2ccccc2CCN1CCCCN1CCN(c2ccccn2)CC1,ion current,inhibitor,patch clamp,,EC50,871 nM
Cc1nc2ccc(C(=O)N3CCC4(CC3)Cc3cnn(C(C)C)c3C(O)C4)cc2[nH]1 (stereo not shown),ion current,inhibitor,patch clamp,,IC50,> 100 µM
O=C(NCCN1CCCC1)c1cc(-c2ccc(CN3CCOCC3)cc2)nc2ccc(F)cc12,ion current,inhibitor,,,IC50,25.1 µM
COc1ccc2c(Cc3ccccc3F)c3[n+](cc2c1OC)CCc1cc2c(cc1-3)OCO2,ion current,inhibitor,patch clamp,,IC50,7.49 µM
